Assays:
[1] = target: T1, Glucose-dependent insulinotropic receptor (Homo sapiens) (UniProt Q8TDV5); experiment: Agonist activity at human GPR119 by melanophore assay relative to AR231453; assay type: functional
T1 sequence (whole entry): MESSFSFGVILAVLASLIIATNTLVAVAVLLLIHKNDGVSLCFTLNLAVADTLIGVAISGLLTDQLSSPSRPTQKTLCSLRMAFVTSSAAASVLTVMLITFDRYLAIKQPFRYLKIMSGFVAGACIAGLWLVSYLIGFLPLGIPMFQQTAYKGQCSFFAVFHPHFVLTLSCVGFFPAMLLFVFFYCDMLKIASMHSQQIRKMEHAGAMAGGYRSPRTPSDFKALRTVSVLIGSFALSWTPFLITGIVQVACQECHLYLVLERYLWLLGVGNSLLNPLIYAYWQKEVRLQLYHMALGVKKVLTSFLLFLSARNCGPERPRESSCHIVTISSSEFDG
Procedure, shortened: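 Melanophores transfected with human GPR119. Apparent Emax is the curve height normalized to the positive control AR231453, which is defined as a full agonist (100% efficacy).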

[2] = target: T2, Glucose-dependent insulinotropic receptor (Homo sapiens, UniProt Q8TDV5); experiment: Agonist activity at human GPR119 by melanophore assay; assay type: functional
T2 sequence (Q8TDV5 whole entry): T1 sequence (whole entry)
Procedure, shortened: (§1)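 Agonist EC50 measured in melanophores transfected with the human or rat GPR119 receptor sequence. Values are means of multiple determinations (n).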

[3] = target: T3, Glucose-dependent insulinotropic receptor (Rattus norvegicus, UniProt Q7TQN8); experiment: Agonist activity at rat GPR119 by melanophore assay; assay type: functional; procedure, shortened: as §1
T3 sequence (Q7TQN8 whole entry): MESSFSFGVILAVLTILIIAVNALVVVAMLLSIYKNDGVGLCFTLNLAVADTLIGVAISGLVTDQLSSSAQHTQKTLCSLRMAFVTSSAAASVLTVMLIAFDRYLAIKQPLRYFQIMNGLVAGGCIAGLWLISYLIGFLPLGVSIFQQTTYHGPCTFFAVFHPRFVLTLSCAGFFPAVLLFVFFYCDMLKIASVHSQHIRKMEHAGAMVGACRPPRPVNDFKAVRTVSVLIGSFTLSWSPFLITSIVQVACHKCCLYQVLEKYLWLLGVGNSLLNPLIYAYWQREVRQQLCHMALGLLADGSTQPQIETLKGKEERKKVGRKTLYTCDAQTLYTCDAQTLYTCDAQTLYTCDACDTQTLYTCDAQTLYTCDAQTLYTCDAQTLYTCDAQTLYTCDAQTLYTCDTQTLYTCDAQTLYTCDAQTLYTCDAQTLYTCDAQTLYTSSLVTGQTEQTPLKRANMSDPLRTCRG

[4] = target: T4, Glucose-dependent insulinotropic receptor (Rattus norvegicus) (UniProt Q7TQN8); experiment: Selectivity ratio of EC50 for rat GPR119 to EC50 for human GPR119
T4 sequence (whole entry): T3 sequence (Q7TQN8 whole entry)

Emax [1] [%]	EC50 [2] [nM]	EC50 [3] [nM]	Ratio EC50 [4]	Compound
89	11.6	–	–	CN(CC1CCN(C(=O)OC(C)(C)C)CC1)c1ncnc2c1cnn2-c1ccc(S(C)(=O)=O)cc1
–	0.65	–	–	CC(C)c1noc(C2CCN(c3ncnc(Nc4ccc(S(C)(=O)=O)cc4F)c3[N+](=O)[O-])CC2)n1
72	3.4	88	25.9	CC(C)(C)OC(=O)N1CCC(Cc2ncnc3c2cnn3-c2ccc(S(C)(=O)=O)cc2F)CC1
99	4.2	–	–	CC(C)COC(=O)N1CCC(Oc2ncnc3c2cnn3-c2ccc(S(C)(=O)=O)cc2)CC1
83	3.5	–	–	CC(C)OC(=O)N1CCC(Oc2ncnc3c2cnn3-c2ccc(S(C)(=O)=O)cc2)CC1
103	7.4	42	5.7	CC(C)(C)OC(=O)N1CCC(Oc2ncnc3c2nnn3-c2ccc(S(C)(=O)=O)cc2)CC1
105	8.1	65	8	CC(C)(C)COC(=O)N1CCC(Oc2ncnc3c2cnn3-c2ccc(S(C)(=O)=O)cc2)CC1
104	5.6	15.5	3	CC(C)(C)OC(=O)N1CCC(Sc2ncnc3c2cnn3-c2ccc(S(C)(=O)=O)cc2)CC1
–	> 10000	–	–	CN(C)CCOC(=O)N1CCC(Oc2ncnc3c2cnn3-c2ccc(S(C)(=O)=O)cc2)CC1
67	6.3	–	–	CCN(CC1CCN(C(=O)OC(C)(C)C)CC1)c1ncnc2c1cnn2-c1ccc(S(C)(=O)=O)cc1
90	116	–	–	Cc1nc(OC2CCN(C(=O)OC(C)(C)C)CC2)c2c(C)nn(-c3ccc(S(C)(=O)=O)cc3)c2n1
91	7.3	120	16.4	CC(C)(C)OC(=O)N1CCC(Cc2ncnc3c2cnn3-c2ccc(S(C)(=O)=O)cc2)CC1
79	0.9	19.6	21.8	CC(C)(C)OC(=O)N1CCC(Oc2ncnc3c2cnn3-c2ccc(S(C)(=O)=O)cc2F)CC1
96	1.1	9.8	8.9	CC(C)(C)OC(=O)N1CCC(Oc2ncnc3c2cnn3-c2ccc(S(C)(=O)=O)cc2)CC1
82	3.4	264	77.6	CCN(CC1CCN(C(=O)OC(C)C)CC1)c1ncnc2c1cnn2-c1ccc(S(C)(=O)=O)cc1F
103	15	42	3	Cc1nn(-c2ccc(S(C)(=O)=O)cc2)c2ncnc(OC3CCN(C(=O)OC(C)(C)C)CC3)c12

Emax [1] [%]	EC50 [2] [nM]	EC50 [3] [nM]	Ratio EC50 [4]	Compound
–	42	–	–	CC(C)c1noc(C2CCN(c3ncnc4c3cnn4-c3ccc(S(C)(=O)=O)cc3)CC2)n1
–	2400	> 10000	–	CC(C)(C)OC(=O)N1CCC([S+]([O-])c2ncnc3c2cnn3-c2ccc(S(C)(=O)=O)cc2)CC1 (stereo not drawn)
80	14.6	21	1.4	CS(=O)(=O)c1ccc(-n2ncc3c(OC4CCN(C(=O)OC5CCCC5)CC4)ncnc32)cc1
87	265	–	–	CC(C)(C)OC(=O)N1CCC(CNc2ncnc3c2cnn3-c2ccc(S(C)(=O)=O)cc2)CC1
95	33.4	–	–	CC(C)(C)OC(=O)N1CCC(Oc2ncnc3c2ncn3-c2ccc(S(C)(=O)=O)cc2)CC1
100	0.7	17	24.3	CC(C)(C)OC(=O)N1CCC(Oc2ncnc3c(-c4ccc(S(C)(=O)=O)cc4)noc23)CC1
71	435	–	–	CS(=O)(=O)c1ccc(-n2ncc3c(OC4CCN(C(=O)OC5CCOC5)CC4)ncnc32)cc1 (stereo not drawn)
–	5.1	–	–	CC(C)c1noc(C2CCN(c3ncnc(Nc4ccc(S(C)(=O)=O)cc4)c3[N+](=O)[O-])CC2)n1
64	0.6	–	–	CC(C)(C)OC(=O)N1CCC(Oc2ncnc3c2[nH]c(=O)n3-c2ccc(S(C)(=O)=O)cc2F)CC1
98	0.5	7.3	14.6	CC(C)(C)OC(=O)N1CCC(Sc2ncnc3c2cnn3-c2ccc(S(C)(=O)=O)cc2F)CC1
91	3.8	53	13.9	CCOC(=O)N1CCC(Oc2ncnc3c2cnn3-c2ccc(S(C)(=O)=O)cc2)CC1
101	250	> 10000	> 40	CC(C)(C)OC(=O)N1CCC(Nc2ncnc3c2cnn3-c2ccc(S(C)(=O)=O)cc2)CC1
–	> 10000	> 10000	–	CC(C)(C)OC(=O)N1CCC(S(=O)(=O)c2ncnc3c2cnn3-c2ccc(S(C)(=O)=O)cc2)CC1
65	14	40	3	CC(C)OC(=O)N1CCC(Oc2ncnc3c(-c4ccc(S(C)(=O)=O)cc4)noc23)CC1
79	7.5	–	–	CCCCOC(=O)N1CCC(Oc2ncnc3c2cnn3-c2ccc(S(C)(=O)=O)cc2)CC1

— ChEMBL document CHEMBL1773020, “Discovery of fused bicyclic agonists of the orphan G-protein coupled receptor GPR119 with in vivo activity in rodent models of glucose control” (Bioorg Med Chem Lett, 2011)
